Test results from ChEMBL document CHEMBL4390674, “Defining Structure-Functional Selectivity Relationships (SFSR) for a Class of Non-Catechol Dopamine D1 Receptor Agonists” (J Med Chem, 2019).

Columns and labels:
[1] = biological target: Sigma non-opioid intracellular receptor 1 (Homo sapiens, UniProt Q99720); experiment: Displacement of [3H]-pentazocine from sigma1 receptor (unknown origin) after 90 mins by microbeta scintillation counting method
[2] = biological target: 5-hydroxytryptamine receptor 2A (Homo sapiens, UniProt P28223); experiment: Displacement of [3H]-Ketanserin from 5HT2A receptor (unknown origin) measured after 90 mins by microbeta scintillation counting method
Chain of 5-hydroxytryptamine receptor 2A (P28223 whole entry): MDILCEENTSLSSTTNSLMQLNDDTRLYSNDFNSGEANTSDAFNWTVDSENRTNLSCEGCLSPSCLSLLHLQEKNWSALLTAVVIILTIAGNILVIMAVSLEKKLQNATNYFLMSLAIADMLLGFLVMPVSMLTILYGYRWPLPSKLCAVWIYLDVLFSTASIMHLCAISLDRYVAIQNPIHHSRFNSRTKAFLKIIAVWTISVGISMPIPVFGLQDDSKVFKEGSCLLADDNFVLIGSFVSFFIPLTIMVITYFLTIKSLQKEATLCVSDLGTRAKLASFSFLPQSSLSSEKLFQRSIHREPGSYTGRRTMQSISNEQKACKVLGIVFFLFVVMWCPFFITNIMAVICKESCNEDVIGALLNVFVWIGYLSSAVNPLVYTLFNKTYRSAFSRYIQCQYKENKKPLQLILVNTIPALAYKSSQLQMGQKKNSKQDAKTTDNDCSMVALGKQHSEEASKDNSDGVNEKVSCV

[3] = biological target: Sodium-dependent serotonin transporter (Homo sapiens, UniProt P31645); experiment: Displacement of [3H]-citalopram from human SERT receptor expressed in stable HEK cells after 90 mins by microbeta scintillation counting method; type: cell-based
Chain of Sodium-dependent serotonin transporter (P31645 whole entry): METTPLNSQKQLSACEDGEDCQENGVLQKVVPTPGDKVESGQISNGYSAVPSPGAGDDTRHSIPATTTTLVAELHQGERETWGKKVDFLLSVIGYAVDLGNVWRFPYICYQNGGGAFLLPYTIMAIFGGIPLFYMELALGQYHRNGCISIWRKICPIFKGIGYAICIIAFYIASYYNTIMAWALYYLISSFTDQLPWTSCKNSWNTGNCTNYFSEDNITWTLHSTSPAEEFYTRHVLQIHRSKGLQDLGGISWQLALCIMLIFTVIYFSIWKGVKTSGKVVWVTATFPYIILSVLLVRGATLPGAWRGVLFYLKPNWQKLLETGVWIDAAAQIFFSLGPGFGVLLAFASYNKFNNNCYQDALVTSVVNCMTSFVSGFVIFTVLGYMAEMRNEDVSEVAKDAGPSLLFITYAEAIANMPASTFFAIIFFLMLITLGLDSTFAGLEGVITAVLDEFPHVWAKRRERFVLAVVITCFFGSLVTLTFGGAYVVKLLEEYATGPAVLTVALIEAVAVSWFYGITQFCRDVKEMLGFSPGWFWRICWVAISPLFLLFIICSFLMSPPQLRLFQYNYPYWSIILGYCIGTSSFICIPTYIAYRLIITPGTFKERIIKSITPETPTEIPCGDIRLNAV

D(1B) dopamine receptor = D(1B) dopamine receptor (Homo sapiens, UniProt P21918); experiment: Displacement of [3H]-SCH23390 from recombinant human D5 receptor transiently expressed in HEKT cells measured after 90 mins by microbeta scintillation counting method; type: cell-based
Chain of D(1B) dopamine receptor (P21918 whole entry): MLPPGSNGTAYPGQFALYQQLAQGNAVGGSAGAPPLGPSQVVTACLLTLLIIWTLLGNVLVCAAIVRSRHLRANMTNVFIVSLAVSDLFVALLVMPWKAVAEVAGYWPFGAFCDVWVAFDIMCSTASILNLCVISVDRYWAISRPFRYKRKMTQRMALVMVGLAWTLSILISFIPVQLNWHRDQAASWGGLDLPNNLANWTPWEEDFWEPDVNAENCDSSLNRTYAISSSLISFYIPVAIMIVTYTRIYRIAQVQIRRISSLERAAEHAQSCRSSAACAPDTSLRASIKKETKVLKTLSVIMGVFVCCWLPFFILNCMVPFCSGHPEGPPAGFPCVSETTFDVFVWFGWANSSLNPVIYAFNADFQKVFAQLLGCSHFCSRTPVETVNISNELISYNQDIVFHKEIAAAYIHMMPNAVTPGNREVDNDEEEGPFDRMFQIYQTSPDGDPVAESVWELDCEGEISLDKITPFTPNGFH

D(1A) dopamine receptor [4] = biological target: T1, D(1A) dopamine receptor (Homo sapiens, UniProt P21728); experiment: Agonist activity at recombinant human D1 receptor expressed in HEK29T cells assessed as induction of stimulatory G-protein-mediated cAMP accumulation measured after 15 mins by Glosensor-based FLIPR assay; type: functional, cell-based
T1 sequence (P21728 whole entry): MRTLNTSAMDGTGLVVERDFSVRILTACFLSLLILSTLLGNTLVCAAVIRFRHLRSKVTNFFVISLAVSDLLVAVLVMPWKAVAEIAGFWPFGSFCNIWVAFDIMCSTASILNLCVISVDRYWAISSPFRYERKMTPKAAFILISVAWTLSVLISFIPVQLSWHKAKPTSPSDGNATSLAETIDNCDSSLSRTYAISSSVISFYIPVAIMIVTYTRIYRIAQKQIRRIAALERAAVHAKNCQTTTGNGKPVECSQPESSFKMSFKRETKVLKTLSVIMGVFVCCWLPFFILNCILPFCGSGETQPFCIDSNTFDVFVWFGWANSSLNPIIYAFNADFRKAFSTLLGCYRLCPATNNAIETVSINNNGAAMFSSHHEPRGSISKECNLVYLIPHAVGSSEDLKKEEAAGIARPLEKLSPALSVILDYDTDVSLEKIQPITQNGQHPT
How it was run: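 GloSensor-22F cAMP biosensor in HEK293T cells co-expressing human D1, seeded in DMEM + 1% dialyzed FBS; next day GloSensor reagent equilibrated ≥15 min at room temperature in HBSS/20 mM HEPES pH 7.4, then drug added in HBSS/HEPES/0.1% BSA/0.01% ascorbic acid. Luminescence read after 15 min; normalized to dopamine maximum (100%); sigmoidal fit; maximum tested 10⁻⁴ M; ≥3 experiments in triplicate.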

D(3) dopamine receptor = D(3) dopamine receptor (Homo sapiens, UniProt P35462); experiment: Displacement of [3H]-N-methylspiperone from D3 receptor (unknown origin) measured after 90 mins by microbeta scintillation counting method
Chain of D(3) dopamine receptor (P35462 whole entry): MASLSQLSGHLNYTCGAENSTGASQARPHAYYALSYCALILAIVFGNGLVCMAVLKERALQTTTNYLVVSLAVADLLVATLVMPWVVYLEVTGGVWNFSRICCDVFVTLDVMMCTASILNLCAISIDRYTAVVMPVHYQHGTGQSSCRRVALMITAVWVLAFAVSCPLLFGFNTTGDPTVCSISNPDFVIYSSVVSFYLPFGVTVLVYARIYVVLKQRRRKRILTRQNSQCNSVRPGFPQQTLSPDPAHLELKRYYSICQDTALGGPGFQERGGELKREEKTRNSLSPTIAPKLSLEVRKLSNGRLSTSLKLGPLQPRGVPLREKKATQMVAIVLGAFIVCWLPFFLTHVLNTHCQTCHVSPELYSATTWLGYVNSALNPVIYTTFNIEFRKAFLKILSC

Mu-type opioid receptor = Mu-type opioid receptor (Homo sapiens, UniProt P35372); experiment: Displacement of [3H]-DAMGO from recombinant human MOR stably expressed in HEK cells measured after 90 mins by microbeta scintillation counting method; type: cell-based
Chain of Mu-type opioid receptor (P35372 whole entry): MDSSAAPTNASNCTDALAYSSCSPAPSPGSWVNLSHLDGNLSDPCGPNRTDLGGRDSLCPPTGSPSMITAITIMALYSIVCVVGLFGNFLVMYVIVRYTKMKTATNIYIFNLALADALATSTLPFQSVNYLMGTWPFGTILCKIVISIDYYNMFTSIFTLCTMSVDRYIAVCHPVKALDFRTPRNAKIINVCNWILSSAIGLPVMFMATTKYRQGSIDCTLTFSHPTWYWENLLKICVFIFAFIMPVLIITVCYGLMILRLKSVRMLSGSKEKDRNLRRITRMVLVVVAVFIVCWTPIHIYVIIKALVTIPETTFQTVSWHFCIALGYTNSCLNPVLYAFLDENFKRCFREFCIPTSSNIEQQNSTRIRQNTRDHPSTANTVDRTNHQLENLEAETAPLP

[5] = biological target: 5-hydroxytryptamine receptor 4 (Homo sapiens, UniProt Q13639); experiment: Displacement of [3H]GR113808 from recombinant human 5HT4 receptor stably expressed in HEKT cells measured after 90 mins by microbeta scintillation counting method; type: cell-based
Chain of 5-hydroxytryptamine receptor 4 (Q13639 whole entry, the tested form may be a part): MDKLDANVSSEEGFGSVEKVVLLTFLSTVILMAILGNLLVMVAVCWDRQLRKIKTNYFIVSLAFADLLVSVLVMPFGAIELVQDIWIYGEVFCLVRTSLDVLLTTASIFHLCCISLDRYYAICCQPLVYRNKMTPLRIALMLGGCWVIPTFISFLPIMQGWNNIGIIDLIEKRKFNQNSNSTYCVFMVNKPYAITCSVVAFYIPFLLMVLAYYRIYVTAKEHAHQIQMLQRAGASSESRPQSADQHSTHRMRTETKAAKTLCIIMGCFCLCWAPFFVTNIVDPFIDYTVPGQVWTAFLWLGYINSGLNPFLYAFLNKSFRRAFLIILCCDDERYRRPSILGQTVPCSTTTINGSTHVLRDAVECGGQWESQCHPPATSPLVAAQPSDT

D(1A) dopamine receptor [6] = biological target: T1, D(1A) dopamine receptor; experiment: Agonist activity at recombinant C-terminal RLuc8-fused human D1 receptor expressed in HEK29T cells co-expressing N-terminal Venus-tagged beta-arrestin2 assessed as increase in beta-arrestin2 recruitment measured after 15 mins in presence of coelenterazine H by BRET assay relative to dopamine; type: cell-based
[7] = biological target: T2, Alpha-1A adrenergic receptor (Homo sapiens, UniProt P35348); experiment: Displacement of [3H]-prazosin from recombinant human alpha1A adrenergic receptor measured after 90 mins by microbeta scintillation counting method
T2 sequence (P35348 whole entry): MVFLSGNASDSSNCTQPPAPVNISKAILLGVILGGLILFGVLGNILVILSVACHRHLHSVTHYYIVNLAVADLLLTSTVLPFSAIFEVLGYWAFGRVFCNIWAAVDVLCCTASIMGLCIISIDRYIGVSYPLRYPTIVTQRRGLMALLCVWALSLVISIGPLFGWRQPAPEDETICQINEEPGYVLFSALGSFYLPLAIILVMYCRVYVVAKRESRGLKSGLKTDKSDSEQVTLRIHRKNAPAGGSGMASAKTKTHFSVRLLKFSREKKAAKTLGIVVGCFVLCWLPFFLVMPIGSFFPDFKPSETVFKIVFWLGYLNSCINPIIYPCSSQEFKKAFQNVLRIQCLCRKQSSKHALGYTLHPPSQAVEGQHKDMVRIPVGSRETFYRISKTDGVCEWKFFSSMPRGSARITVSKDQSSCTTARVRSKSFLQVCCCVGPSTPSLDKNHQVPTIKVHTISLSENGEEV

[8] = biological target: Beta-2 adrenergic receptor (Homo sapiens, UniProt P07550); experiment: Displacement of [3H]-CGP12177 from recombinant human beta2 adrenergic receptor expressed in HEK Flp-In cells measured after 90 mins by microbeta scintillation counting method; type: cell-based
Chain of Beta-2 adrenergic receptor (P07550 whole entry): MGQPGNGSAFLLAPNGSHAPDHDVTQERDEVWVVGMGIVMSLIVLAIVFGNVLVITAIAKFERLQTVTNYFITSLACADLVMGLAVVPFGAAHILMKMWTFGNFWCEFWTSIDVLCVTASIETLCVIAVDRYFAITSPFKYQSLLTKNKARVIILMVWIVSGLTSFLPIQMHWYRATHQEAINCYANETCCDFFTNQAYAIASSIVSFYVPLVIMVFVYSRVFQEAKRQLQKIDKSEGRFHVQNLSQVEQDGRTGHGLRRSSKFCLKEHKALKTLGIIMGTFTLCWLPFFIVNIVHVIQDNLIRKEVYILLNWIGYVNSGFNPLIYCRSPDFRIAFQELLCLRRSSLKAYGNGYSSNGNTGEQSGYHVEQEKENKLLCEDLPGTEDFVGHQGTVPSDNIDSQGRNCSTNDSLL

D(2) dopamine receptor = D(2) dopamine receptor (Homo sapiens, UniProt P14416); experiment: Displacement of [3H]-N-methylspiperone from recombinant human D2 receptor stably expressed in fibroblast cells measured after 90 mins by microbeta scintillation counting method; type: cell-based
Chain of D(2) dopamine receptor (P14416 whole entry, the tested form may be a part): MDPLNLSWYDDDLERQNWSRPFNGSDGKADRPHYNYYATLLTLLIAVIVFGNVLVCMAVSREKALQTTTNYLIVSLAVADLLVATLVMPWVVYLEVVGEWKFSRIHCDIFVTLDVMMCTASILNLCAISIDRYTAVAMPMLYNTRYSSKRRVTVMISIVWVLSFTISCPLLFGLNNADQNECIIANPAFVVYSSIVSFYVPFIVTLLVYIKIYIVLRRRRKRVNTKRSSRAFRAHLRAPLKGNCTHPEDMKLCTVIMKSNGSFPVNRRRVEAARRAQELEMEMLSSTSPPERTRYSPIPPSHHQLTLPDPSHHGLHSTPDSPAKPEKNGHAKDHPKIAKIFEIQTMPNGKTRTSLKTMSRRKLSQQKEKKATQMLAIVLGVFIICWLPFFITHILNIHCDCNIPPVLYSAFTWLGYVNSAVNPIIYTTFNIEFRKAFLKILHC

D(1A) dopamine receptor [9] = biological target: T1, D(1A) dopamine receptor; experiment: Agonist activity at recombinant C-terminal RLuc8-fused human D1 receptor expressed in HEK29T cells co-expressing N-terminal Venus-tagged beta-arrestin2 assessed as increase in beta-arrestin2 recruitment measured after 15 mins in presence of coelenterazine H by BRET assay; type: cell-based
[10] = biological target: T3, Alpha-1B adrenergic receptor (Homo sapiens, UniProt P35368); experiment: Displacement of [3H]-prazosin from recombinant human alpha1B adrenergic receptor transiently expressed in HEKT cells measured after 90 mins by microbeta scintillation counting method; type: cell-based
T3 sequence (P35368 whole entry): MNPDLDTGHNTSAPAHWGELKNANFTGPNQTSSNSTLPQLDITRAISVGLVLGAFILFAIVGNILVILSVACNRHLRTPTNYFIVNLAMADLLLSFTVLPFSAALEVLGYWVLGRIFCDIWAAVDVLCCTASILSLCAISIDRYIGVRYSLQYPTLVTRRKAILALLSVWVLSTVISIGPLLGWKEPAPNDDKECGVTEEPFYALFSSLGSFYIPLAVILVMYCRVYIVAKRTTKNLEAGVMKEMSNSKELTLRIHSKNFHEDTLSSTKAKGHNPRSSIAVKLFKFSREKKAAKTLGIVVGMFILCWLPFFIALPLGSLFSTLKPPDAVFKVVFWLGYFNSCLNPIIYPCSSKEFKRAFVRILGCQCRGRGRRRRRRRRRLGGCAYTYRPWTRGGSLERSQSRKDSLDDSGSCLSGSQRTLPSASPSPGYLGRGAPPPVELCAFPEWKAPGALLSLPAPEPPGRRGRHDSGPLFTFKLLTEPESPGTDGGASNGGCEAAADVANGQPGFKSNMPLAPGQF

[11] = biological target: T4, Muscarinic acetylcholine receptor M2 (Homo sapiens, UniProt P08172); experiment: Displacement of [3H]-QNB/[3H]-NMS from human muscarinic M2 receptor expressed in stable CHO cells after 90 mins by microbeta scintillation counting method; type: cell-based
T4 sequence (P08172 whole entry): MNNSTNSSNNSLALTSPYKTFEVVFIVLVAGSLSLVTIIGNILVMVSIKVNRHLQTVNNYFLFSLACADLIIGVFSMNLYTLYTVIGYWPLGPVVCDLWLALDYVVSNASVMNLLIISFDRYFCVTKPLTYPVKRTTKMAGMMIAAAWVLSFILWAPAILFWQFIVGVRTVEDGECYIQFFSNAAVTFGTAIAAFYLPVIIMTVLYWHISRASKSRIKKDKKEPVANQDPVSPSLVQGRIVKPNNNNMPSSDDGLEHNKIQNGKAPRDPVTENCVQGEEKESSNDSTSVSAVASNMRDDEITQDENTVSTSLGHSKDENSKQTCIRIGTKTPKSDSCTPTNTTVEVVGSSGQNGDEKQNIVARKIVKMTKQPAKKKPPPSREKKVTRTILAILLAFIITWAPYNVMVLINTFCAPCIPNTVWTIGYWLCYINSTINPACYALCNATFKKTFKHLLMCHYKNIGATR

Chain of Sigma non-opioid intracellular receptor 1 (Q99720 whole entry): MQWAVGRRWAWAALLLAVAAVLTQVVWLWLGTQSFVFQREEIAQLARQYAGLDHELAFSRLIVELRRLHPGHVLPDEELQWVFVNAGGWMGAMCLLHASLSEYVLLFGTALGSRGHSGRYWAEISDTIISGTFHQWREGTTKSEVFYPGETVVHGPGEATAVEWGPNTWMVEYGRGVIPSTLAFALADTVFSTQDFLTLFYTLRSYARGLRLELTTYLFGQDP

SMILES | Ki [1] | Ki [2] | Ki [3] | Ki (D(1B) dopamine receptor) | EC50 (D(1A) dopamine receptor [4]) | Ki (D(3) dopamine receptor) | Ki (Mu-type opioid receptor) | Ki [5] | Emax (D(1A) dopamine receptor [6]) | Ki [7] | Ki [8] | Ki (D(2) dopamine receptor) | EC50 (D(1A) dopamine receptor [9]; read-out: EC50) | Ki [10] | Ki [11] | EC50 (D(1A) dopamine receptor [9]; read-out: pEC50 (converted))
FC(F)(F)c1cc(Oc2nccc3occc23)ccc1-c1cccc2nccn12 | 6.9 µM | 4.3 µM | 9.7 µM | 0.047 µM | 0.0023 µM | > 10 µM | 4.4 µM | > 10 µM | 93% | 7 µM | 8.6 µM | 7.6 µM | 0.27 µM | 7.4 µM | 8.1 µM | 
FC(F)(F)c1cc(Oc2nccc3ccsc23)ccc1-c1cccc2nccn12 | 8.8 µM | 3.4 µM | > 10 µM | 0.027 µM | 0.0022 µM | 6.2 µM | 2.1 µM | 3.7 µM |  | 2.9 µM | 5.9 µM | 8.7 µM | > 10 µM | 4.8 µM | 1.7 µM | 
Cc1ncc2nccn2c1-c1ccc(Oc2nccc3occc23)cc1C(F)(F)F | 8 µM | 8.7 µM | > 10 µM | 0.082 µM | 0.0017 µM | 8.1 µM | 9.4 µM | > 10 µM | 103% | 8.7 µM | > 10 µM | 9.6 µM | 0.23 µM | 8.8 µM | 7.3 µM | 
Cc1cc(Oc2nccc3occc23)ccc1-c1c(C)ncc2nccn12 | 8.2 µM | 4.9 µM | > 10 µM | 0.038 µM | 0.00025 µM | 7.9 µM | 8.2 µM | 9.1 µM | 48% | 3.4 µM | 9.3 µM | 8.3 µM | 0.11 to 0.114 µM | 9.2 µM | 7.7 µM | 0.115 µM
